Test results published in ChEMBL document CHEMBL4382192, “Discovery of a potent dual ALK and EGFR T790M inhibitor” (Eur J Med Chem, 2017).

How the values were obtained:
CYP3A4 = CYP3A4 (Homo sapiens, UniProt P08684); assay: Residual activity of CYP3A4 in human liver microsomes at 10 uM using midazolam 1-hydroxylase as substrate preincubated for 5 mins followed by NADPH addition measured after 15 mins by LC/MS/MS analysis relative to control; settings: probe midazolam (1-hydroxylation)
CYP2D6 = CYP2D6 (Homo sapiens, UniProt P10635); assay: Residual activity of CYP2D6 in human liver microsomes at 10 uM using dextromethorphan O-demethylase as substrate preincubated for 5 mins followed by NADPH addition measured after 15 mins by LC/MS/MS analysis relative to control; settings: probe dextromethorphan (O-demethylation)
CYP2D6, sequence (P10635 whole entry): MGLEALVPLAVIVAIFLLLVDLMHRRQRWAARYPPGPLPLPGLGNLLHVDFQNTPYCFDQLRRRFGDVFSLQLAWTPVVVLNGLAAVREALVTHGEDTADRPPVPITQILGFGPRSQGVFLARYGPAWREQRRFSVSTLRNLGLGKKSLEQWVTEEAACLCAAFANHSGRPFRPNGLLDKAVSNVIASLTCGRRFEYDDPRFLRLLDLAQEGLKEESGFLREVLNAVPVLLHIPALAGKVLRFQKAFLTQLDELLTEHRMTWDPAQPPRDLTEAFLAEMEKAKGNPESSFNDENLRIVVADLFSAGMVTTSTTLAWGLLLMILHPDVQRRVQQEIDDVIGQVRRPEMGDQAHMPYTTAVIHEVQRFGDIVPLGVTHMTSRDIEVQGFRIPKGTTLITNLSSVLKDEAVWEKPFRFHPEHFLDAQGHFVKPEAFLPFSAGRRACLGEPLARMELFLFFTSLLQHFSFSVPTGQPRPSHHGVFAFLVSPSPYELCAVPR

CYP2C9 = CYP2C9 (Homo sapiens, UniProt P11712); assay: Residual activity of CYP2C9 in human liver microsomes at 10 uM using tolbutamide 4-hydroxylase as substrate preincubated for 5 mins followed by NADPH addition measured after 15 mins by LC/MS/MS analysis relative to control; settings: probe tolbutamide (4-hydroxylation)
CYP2C9, sequence (P11712 whole entry): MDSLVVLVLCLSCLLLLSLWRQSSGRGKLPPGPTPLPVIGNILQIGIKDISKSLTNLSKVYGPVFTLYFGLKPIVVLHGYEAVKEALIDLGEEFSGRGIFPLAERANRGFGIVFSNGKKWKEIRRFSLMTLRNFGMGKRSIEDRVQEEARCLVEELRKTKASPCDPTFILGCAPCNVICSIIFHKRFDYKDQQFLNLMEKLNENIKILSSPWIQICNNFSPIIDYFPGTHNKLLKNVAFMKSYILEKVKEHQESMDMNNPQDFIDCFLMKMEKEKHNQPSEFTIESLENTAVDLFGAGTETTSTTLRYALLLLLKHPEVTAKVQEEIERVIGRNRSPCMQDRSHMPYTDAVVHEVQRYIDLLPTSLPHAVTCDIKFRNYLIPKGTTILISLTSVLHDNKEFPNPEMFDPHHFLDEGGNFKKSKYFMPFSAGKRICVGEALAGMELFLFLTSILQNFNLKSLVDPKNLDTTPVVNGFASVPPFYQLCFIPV

BaF3 = assay: Antiproliferative activity against mouse BAF3 cells assessed as reduction in cell viability after 72 hrs by MTS assay; assay type: cell-based; settings: BaF3, 72 h
[1] = Metabolic stability in dog liver microsomes assessed as parent compound remaining at 1 uM after 30 mins in presence of NADPH by LC/MS/MS analysis; assay type: ADME, Canis lupus familiaris, Microsome; settings: read-out: Stability
How it was run: (§1)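 Compound at 1 μM final with 0.5 mg/mL microsomal protein in 100 mM phosphate buffer pH 7.4 at 37 °C, started by adding an NADPH-regenerating system. Reactions were quenched with cold acetonitrile at 0 and 30 min and spun down. Supernatant was analysed by LC-MS/MS. The 0-min sample, quenched before NADPH addition, was set as 100%, and percent parent remaining came from peak areas.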

[2] = Metabolic stability in mouse liver microsomes assessed as parent compound remaining at 1 uM after 30 mins in presence of NADPH by LC/MS/MS analysis; assay type: ADME, Microsome; settings: read-out: Stability
How it was run: as §1

[3] = Metabolic stability in rat liver microsomes assessed as parent compound remaining at 1 uM after 30 mins in presence of NADPH by LC/MS/MS analysis; assay type: ADME, Microsome; settings: read-out: Stability
How it was run: as §1

[4] = Metabolic stability in human liver microsomes assessed as parent compound remaining at 1 uM after 30 mins in presence of NADPH by LC/MS/MS analysis; assay type: ADME, Microsome; settings: read-out: Stability
How it was run: as §1

CYP1A2 = target: T1, CYP1A2 (Homo sapiens, UniProt P05177); assay: Residual activity of CYP1A2 in human liver microsomes at 10 uM using phenacetin O-deethylase as substrate preincubated for 5 mins followed by NADPH addition measured after 15 mins by LC/MS/MS analysis relative to control; settings: probe phenacetin (O-deethylation)
T1 sequence (P05177 whole entry): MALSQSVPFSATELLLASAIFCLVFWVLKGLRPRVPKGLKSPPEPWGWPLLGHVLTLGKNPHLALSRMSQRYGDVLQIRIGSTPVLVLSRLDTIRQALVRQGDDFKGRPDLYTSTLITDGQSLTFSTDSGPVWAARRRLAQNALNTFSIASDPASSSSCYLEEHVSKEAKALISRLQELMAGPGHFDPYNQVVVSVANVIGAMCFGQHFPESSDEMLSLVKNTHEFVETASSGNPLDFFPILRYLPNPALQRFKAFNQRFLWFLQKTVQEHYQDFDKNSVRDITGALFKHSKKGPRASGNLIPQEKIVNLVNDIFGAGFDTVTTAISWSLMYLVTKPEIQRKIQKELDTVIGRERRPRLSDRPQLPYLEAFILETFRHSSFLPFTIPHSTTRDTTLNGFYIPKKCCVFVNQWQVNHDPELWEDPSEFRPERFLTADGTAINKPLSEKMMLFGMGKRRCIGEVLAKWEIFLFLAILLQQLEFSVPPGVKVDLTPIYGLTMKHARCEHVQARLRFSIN

CYP2C19 = CYP2C19 (Homo sapiens, UniProt P33261); assay: Residual activity of CYP2C19 in human liver microsomes at 10 uM using S-mephenytoin 4-hydroxylase as substrate preincubated for 5 mins followed by NADPH addition measured after 15 mins by LC/MS/MS analysis relative to control; settings: probe S-mephenytoin (4-hydroxylation)
CYP2C19, sequence (P33261 whole entry, the tested form may be a part): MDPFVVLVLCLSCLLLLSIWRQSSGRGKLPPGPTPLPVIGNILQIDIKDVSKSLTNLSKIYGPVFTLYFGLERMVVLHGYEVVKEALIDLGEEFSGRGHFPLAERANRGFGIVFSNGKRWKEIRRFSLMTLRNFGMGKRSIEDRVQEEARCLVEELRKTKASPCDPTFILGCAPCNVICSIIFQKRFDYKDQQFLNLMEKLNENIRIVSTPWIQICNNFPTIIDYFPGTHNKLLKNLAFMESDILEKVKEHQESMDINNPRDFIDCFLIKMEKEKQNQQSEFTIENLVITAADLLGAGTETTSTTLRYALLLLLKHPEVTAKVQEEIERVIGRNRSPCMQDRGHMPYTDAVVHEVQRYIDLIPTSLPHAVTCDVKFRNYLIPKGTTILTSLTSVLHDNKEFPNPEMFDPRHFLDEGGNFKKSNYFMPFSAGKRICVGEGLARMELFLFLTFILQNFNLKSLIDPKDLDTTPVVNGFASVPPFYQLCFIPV

[5] = target: ALK tyrosine kinase receptor (Homo sapiens, UniProt Q9UM73); assay: Inhibition of GST-tagged human ALK cytoplasmic domain (1058 to 1620 residues) expressed in baculovirus expression system using Poly G:T (4:1) as substrate after 30 mins by Z-LYTE assay
ALK tyrosine kinase receptor, sequence (Q9UM73 whole entry, the tested form may be a part): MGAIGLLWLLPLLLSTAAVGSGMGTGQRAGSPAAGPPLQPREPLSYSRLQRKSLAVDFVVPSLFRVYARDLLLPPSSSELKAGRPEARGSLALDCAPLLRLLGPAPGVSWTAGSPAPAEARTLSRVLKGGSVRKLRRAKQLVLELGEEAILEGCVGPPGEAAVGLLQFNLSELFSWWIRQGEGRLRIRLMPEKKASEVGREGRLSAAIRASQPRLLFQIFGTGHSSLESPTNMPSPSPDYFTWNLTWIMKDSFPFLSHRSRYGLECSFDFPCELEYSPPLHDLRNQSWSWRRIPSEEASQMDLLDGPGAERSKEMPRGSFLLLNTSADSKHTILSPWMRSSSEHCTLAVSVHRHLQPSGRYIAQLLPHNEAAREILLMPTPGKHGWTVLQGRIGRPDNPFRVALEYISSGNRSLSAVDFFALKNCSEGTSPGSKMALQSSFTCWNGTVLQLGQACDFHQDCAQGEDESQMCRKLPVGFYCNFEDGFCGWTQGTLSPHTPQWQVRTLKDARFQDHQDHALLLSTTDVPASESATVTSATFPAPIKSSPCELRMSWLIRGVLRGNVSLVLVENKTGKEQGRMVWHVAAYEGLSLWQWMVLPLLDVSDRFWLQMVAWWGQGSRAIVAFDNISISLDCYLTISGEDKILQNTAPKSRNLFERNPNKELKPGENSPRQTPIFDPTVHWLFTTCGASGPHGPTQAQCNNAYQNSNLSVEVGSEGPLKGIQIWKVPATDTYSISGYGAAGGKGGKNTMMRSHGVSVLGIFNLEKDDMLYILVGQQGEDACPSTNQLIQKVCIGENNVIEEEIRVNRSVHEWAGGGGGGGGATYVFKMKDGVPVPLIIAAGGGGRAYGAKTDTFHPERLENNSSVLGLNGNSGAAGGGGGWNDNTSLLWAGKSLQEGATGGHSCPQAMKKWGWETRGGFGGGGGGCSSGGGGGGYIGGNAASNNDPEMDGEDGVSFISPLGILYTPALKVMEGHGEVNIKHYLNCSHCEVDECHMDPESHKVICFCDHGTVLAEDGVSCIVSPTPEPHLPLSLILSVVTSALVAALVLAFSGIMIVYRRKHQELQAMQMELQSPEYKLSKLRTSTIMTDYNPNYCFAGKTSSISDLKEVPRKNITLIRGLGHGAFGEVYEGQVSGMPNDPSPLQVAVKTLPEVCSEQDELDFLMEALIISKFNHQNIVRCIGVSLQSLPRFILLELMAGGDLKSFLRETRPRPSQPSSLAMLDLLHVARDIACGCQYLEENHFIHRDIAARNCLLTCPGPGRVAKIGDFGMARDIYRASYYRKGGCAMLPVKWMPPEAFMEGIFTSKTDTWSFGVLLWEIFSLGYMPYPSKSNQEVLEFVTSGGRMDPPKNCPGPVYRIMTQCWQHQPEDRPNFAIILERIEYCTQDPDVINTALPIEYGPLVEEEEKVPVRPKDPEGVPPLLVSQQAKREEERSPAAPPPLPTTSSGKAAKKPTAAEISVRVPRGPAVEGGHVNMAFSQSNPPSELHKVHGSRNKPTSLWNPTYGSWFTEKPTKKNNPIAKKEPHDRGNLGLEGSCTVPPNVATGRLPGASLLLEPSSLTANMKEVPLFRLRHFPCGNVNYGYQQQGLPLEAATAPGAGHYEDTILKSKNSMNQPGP

CYP3A4, sequence (P08684 whole entry): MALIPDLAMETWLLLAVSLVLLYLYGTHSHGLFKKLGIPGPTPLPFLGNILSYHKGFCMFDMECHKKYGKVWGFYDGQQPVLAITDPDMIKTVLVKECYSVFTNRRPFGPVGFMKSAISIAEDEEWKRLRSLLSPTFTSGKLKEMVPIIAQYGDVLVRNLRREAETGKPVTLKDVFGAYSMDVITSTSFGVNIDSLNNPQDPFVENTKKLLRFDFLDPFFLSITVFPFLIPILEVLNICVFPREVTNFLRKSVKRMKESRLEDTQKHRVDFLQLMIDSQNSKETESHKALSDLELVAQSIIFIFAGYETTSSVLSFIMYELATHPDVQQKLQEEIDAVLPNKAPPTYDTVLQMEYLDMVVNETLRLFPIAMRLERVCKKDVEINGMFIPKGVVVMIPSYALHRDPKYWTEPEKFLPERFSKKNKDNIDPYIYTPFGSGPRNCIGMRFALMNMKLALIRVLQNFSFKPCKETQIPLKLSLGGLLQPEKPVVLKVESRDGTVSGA

Row | SMILES | Activity at […], 10 µM (CYP3A4) [%] | Activity at […], 10 µM (CYP2D6) [%] | Activity at […], 10 µM (CYP2C9) [%] | EC50 (BaF3) [µM] | remaining at 0.5 h, 1 µM [1] [%] | remaining at 0.5 h, 1 µM [2] [%] | remaining at 0.5 h, 1 µM [3] [%] | remaining at 0.5 h, 1 µM [4] [%] | Activity at […], 10 µM (CYP1A2) [%] | Activity at […], 10 µM (CYP2C19) [%] | IC50 [5] [µM]
1 | C=CC(=O)Nc1cc(Nc2ncc(I)c(Nc3ccccc3P(C)(C)=O)n2)c(OC)cc1N(C)CCN(C)C | 88 | 80 | > 100 | > 5 | 93 | 57 | 81 | 65 | 91 | 99 | –
2 | C=CC(=O)Nc1cc(Nc2ncc(Cl)c(Nc3ccccc3P(C)(C)=O)n2)c(OC)cc1N(C)CCN(C)C | 91 | 85 | > 100 | > 5 | 77 | 66 | 76 | 61 | 93 | 98 | –
3 | C=CC(=O)Nc1cc(Nc2nccc(Nc3ccccc3S(=O)(=O)C(C)C)n2)c(OC)cc1N(C)CCN(C)C | 40 | 67 | 90 | > 5 | 48 | 8 | 22 | 5 | 80 | 87 | –
4 | C=CC(=O)Nc1cc(Nc2nccc(-c3cn(C)c4ccccc34)n2)c(OC)cc1N(C)CCN(C)C [OSIMERTINIB] | – | – | – | > 5 | – | – | – | – | – | – | 0.177
5 | C=CC(=O)Nc1cc(Nc2nccc(Nc3ccccc3P(C)(C)=O)n2)c(OC)cc1N(C)CCN(C)C | 89 | 87 | 90 | > 5 | 73 | 76 | 78 | 70 | 84 | > 100 | 0.695
6 | C=CC(=O)Nc1cccc(Oc2nc(Nc3ccc(N4CCN(C)CC4)cc3OC)ncc2Cl)c1 | – | – | – | > 5 | – | – | – | – | – | – | 0.99
7 | Cc1cc(Nc2ncc(Cl)c(Nc3ccccc3S(=O)(=O)C(C)C)n2)c(OC(C)C)cc1C1CCNCC1 [CERITINIB] | – | – | – | > 5 | – | – | – | – | – | – | –

Now from value to molecule:

Row | Activity at […], 10 µM (CYP3A4) [%] | Activity at […], 10 µM (CYP2D6) [%] | Activity at […], 10 µM (CYP2C9) [%] | EC50 (BaF3) [µM] | remaining at 0.5 h, 1 µM [1] [%] | remaining at 0.5 h, 1 µM [2] [%] | remaining at 0.5 h, 1 µM [3] [%] | remaining at 0.5 h, 1 µM [4] [%] | Activity at […], 10 µM (CYP1A2) [%] | Activity at […], 10 µM (CYP2C19) [%] | IC50 [5] [µM] | SMILES
8 | 56 | 79 | 88 | > 5 | 50 | 5 | 6 | 10 | 82 | 85 | – | C=CC(=O)Nc1cc(Nc2nccc(Nc3ccccc3S(=O)(=O)N(C)C)n2)c(OC)cc1N(C)CCN(C)C
9 | 47 | 82 | 88 | > 5 | 19 | 10 | 14 | 14 | 81 | 86 | – | C=CC(=O)Nc1cc(Nc2ncc(I)c(Nc3ccccc3S(=O)(=O)C(C)C)n2)c(OC)cc1N(C)CCN(C)C
10 | 54 | 93 | 85 | – | 35 | 12 | 12 | 13 | 79 | 67 | – | C=CC(=O)Nc1cc(Nc2ncc(I)c(Nc3ccccc3S(=O)(=O)N(C)C)n2)c(OC)cc1N(C)CCN(C)C
11 | 71 | > 100 | 88 | – | 33 | 10 | 7 | 9 | > 100 | 91 | – | C=CC(=O)Nc1cc(Nc2ncc(F)c(Nc3ccccc3S(=O)(=O)N(C)C)n2)c(OC)cc1N(C)CCN(C)C
12 | > 100 | > 100 | > 100 | > 5 | 87 | 80 | 87 | 84 | > 100 | > 100 | – | C=CC(=O)Nc1cc(Nc2ncc(F)c(Nc3ccccc3P(C)(C)=O)n2)c(OC)cc1N(C)CCN(C)C
13 | 39 | 88 | 59 | – | 31 | 23 | 13 | 11 | 87 | 75 | – | C=CC(=O)Nc1cc(Nc2ncc(Cl)c(Nc3ccccc3S(=O)(=O)N(C)C)n2)c(OC)cc1N(C)CCN(C)C
14 | 51 | 95 | 94 | > 5 | 27 | 15 | 11 | 26 | 91 | 93 | – | C=CC(=O)Nc1cc(Nc2ncc(F)c(Nc3ccccc3S(=O)(=O)C(C)C)n2)c(OC)cc1N(C)CCN(C)C
